According to ChEMBL document CHEMBL4190200, “Inhibition Potential of Cycloartane-Type Glycosides from the Roots of Cimicifuga dahurica against Soluble Epoxide Hydrolase” (J Nat Prod, 2017):
Activity calls are given as the source filed them. The calls are words filed in the database; no cut-off is given here.

Assays:
[1] = target: T1, Bifunctional epoxide hydrolase 2 (Homo sapiens) (UniProt P34913); experiment: Inhibition of soluble epoxide hydrolase (unknown origin) using PHOME as substrate at 100 uM measured for 1 hr by fluorescence assay relative to control
T1 sequence (whole entry): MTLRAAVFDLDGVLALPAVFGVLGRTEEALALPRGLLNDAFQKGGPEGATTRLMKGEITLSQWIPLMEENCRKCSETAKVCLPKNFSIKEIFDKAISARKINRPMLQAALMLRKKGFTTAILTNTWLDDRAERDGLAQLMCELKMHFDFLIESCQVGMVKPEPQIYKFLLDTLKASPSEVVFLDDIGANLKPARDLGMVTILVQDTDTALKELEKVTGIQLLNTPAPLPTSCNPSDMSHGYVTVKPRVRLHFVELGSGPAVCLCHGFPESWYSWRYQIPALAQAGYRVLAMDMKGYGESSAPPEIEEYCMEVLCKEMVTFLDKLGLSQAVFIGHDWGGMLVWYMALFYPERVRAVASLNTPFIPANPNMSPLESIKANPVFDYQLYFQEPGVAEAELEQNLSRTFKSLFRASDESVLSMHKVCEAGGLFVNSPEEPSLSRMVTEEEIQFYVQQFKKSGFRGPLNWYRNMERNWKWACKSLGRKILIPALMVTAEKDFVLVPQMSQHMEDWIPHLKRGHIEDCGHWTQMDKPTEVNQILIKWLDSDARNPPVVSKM
How it was run: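 sEH (31.6 ng/mL) mixed with compound in MeOH in 25 mM Bis-Tris-HCl, pH 7.0, with 0.1 mg/mL BSA; 40 μM PHOME substrate (stock added) started the reaction at 37 °C. Fluorescence read at ex 330/em 465 nm for 1 h. Activity (%) taken from the signal change between 0 and 40 min, relative to the uninhibited control. Positive control AUDA.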

[2] = target: T2, Bifunctional epoxide hydrolase 2 (Homo sapiens, UniProt P34913); experiment: Inhibition of soluble epoxide hydrolase (unknown origin) using PHOME as substrate measured for 1 hr by fluorescence assay
T2 sequence (P34913 whole entry): T1 sequence (whole entry)

[3] = target: T1, Bifunctional epoxide hydrolase 2 (Homo sapiens); experiment: Competitive inhibition of soluble epoxide hydrolase (unknown origin) using PHOME as substrate measured for 1 hr by Lineweaver-Burk plot analysis
[4] = target: T1, Bifunctional epoxide hydrolase 2 (Homo sapiens); experiment: Mixed inhibition of soluble epoxide hydrolase (unknown origin) using PHOME as substrate measured for 1 hr by Lineweaver-Burk plot analysis
[5] = target: T1, Bifunctional epoxide hydrolase 2 (Homo sapiens); experiment: Non-competitive inhibition of soluble epoxide hydrolase (unknown origin) using PHOME as substrate measured for 1 hr by Lineweaver-Burk plot analysis

| SMILES | inhibition [1] | IC50 [2] | inhibition mode [3] | inhibition [4] | inhibition [5] |
| --- | --- | --- | --- | --- | --- |
| CC(=O)O[C@H]1[C@H](O[C@H]2CC[C@]34C[C@]35CC[C@]3(C)[C@H]6[C@H](C)C[C@H]7O[C@@]6(O[C@H]7C(C)(C)O)[C@H](O)[C@@]3(C)C5=CC[C@H]4C2(C)C)OC[C@@H](O)[C@@H]1O | 64.9% | 60.9 µM |  |  |  |
| CC(=O)OC(C)(C)[C@H]1O[C@@]23O[C@@H]1C[C@@H](C)[C@@H]2[C@@]1(C)CC[C@@]24C[C@@]25CC[C@H](O[C@@H]2OC[C@@H](O)[C@H](O)[C@H]2O)C(C)(C)[C@@H]5CC=C4[C@]1(C)[C@H]3O | 76.7% | 24 µM | Active |  |  |
| C[C@H]1[C@H]2[C@@H](O[C@@]3(O)[C@@H]1OC(C)(C)[C@H]3O)[C@H](O)[C@@]1(C)[C@@H]3CC[C@H]4C(C)(C)[C@@H](O[C@@H]5OC[C@@H](O)[C@H](O)[C@H]5O)CC[C@@]45C[C@@]35CC[C@]21C | 70.2% | 4.4 µM | Active |  |  |
| CC(=O)O[C@H](C[C@@H](C)[C@H]1C(=O)[C@H](O)[C@@]2(C)C3=CC[C@H]4C(C)(C)[C@@H](O[C@@H]5OC[C@@H](O)[C@H](O)[C@H]5O)CC[C@@]45C[C@@]35CC[C@]12C)[C@@H](O)C(C)(C)O | 72.4% | 5.2 µM |  |  | Active |
| CC(=O)O[C@H]([C@H]1C[C@@H](C)[C@H]2[C@@](O)(O1)[C@H](O)[C@@]1(C)[C@@H]3CC[C@H]4C(C)(C)[C@@H](O[C@@H]5OC[C@@H](O)[C@H](O)[C@H]5O)CC[C@@]45C[C@@]35CC[C@]21C)C(C)(C)O | 66.1% | 0.4 µM | Active |  |  |

Now from value to compound:

| inhibition [1] | IC50 [2] | inhibition mode [3] | inhibition [4] | inhibition [5] | SMILES |
| --- | --- | --- | --- | --- | --- |
| 84.8% | 10.7 µM | Active |  |  | C[C@@H]1C[C@H]([C@@H](O)C(C)(C)O)O[C@]2(O)[C@H]1[C@@]1(C)CC[C@@]34C[C@@]35CC[C@H](O[C@@H]3OC[C@@H](O)[C@H](O)[C@H]3O)C(C)(C)[C@@H]5CC=C4[C@]1(C)[C@H]2O |
| 63.2% | 14.6 µM |  | Active |  | C[C@@H]1C[C@]23OCC(C)(O)[C@H]2O[C@@]2(O3)[C@H]1[C@@]1(C)CC[C@@]34C[C@@]35CC[C@H](O[C@@H]3OC[C@@H](O)[C@H](O)[C@H]3O)C(C)(C)[C@@H]5CC=C4[C@]1(C)[C@H]2O (some centres undefined) |
| 69.6% | 8.6 µM |  |  | Active | C[C@@H]1CC(=O)[C@H](O)[C@]2(O)[C@H]1[C@@]1(C)CC[C@@]34C[C@@]35CC[C@H](O[C@@H]3OC[C@@H](O)[C@H](O)[C@H]3O)C(C)(C)[C@@H]5CC=C4[C@]1(C)[C@H]2O |
| 75.6% | 0.4 µM | Active |  |  | COC(C)(C)[C@H]1O[C@@]23O[C@@H]1C[C@@H](C)[C@@H]2[C@@]1(C)CC[C@@]24C[C@@]25CC[C@H](O[C@@H]2OC[C@@H](O)[C@H](O)[C@H]2O)C(C)(C)[C@@H]5CC=C4[C@]1(C)[C@H]3O |
| 61.9% | 18.5 µM |  |  | Active | C[C@@H]1C[C@H]2O[C@]3(O[C@H]2C(C)(C)O)[C@H]1[C@@]1(C)[C@H](O)C[C@@]24C[C@@]25CC[C@H](O[C@@H]2OC[C@@H](O)[C@H](O)[C@H]2O)C(C)(C)[C@@H]5CC=C4[C@]1(C)[C@H]3O |
